# Reference: ChEMBL document CHEMBL1157042, “Triazole incorporated thiazoles as a new class of anticonvulsants: design, synthesis and in vivo screening” (Eur J Med Chem, 2010)
# Active and inactive are the calls of the source.
# What was measured:
# Mus musculus [1] = test: Anticonvulsant activity in Swiss albino mouse assessed as inhibition of maximum electric shock-induced motor impairment at 300 mg/kg, ip after 4 hrs; assay type: functional, organism-based; set-up: dose 300 mg/kg
# Outline: (§1)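 Albino mice of either sex (25–30 g), 6 per group, given drug i.p. in polyethylene glycol at 30, 100 and 300 mg/kg. Maximal electroshock was applied at 0.5 h and 4.0 h. Protection meant abolition of hind limb tonic extension.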
# Mus musculus [2] = test: Anticonvulsant activity in Swiss albino mouse assessed as inhibition of PTZ-induced motor impairment at 300 mg/kg, ip after 0.5 hrs; assay type: functional, organism-based; set-up: dose 300 mg/kg
# Outline: (§2)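 Albino mice of either sex (25–30 g), 6 per group. Test compound was given i.p. in polyethylene glycol at 30, 100 or 300 mg/kg, and subcutaneous pentylenetetrazole challenge followed 0.5 h or 4.0 h later. Activity was scored as protection in half or more of the mice.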
# Mus musculus [3] = test: Anticonvulsant activity in Swiss albino mouse assessed as inhibition of PTZ-induced motor impairment at 300 mg/kg, ip after 4 hrs; assay type: functional, organism-based; set-up: dose 300 mg/kg; outline: as §2
# Mus musculus [4] = test: Neurotoxicity in Swiss albino mouse at 300 mg/kg, ip after 0.5 hrs; assay type: toxicity, organism-based; set-up: dose 300 mg/kg, route intraperitoneal; settings: in vivo
# Mus musculus [5] = test: Anticonvulsant activity in ip dosed Swiss albino mouse assessed as inhibition of maximum electric shock-induced motor impairment after 0.5 hrs; assay type: functional; settings: read-out: MED
# [6] = Neurotoxicity in ip dosed Swiss albino mouse after 4 hrs; assay type: toxicity, organism-based; settings: in vivo
# Outline: (§3)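 Albino mice of either sex (25–30 g), 6 per group, received i.p. doses of 30, 100 and 300 mg/kg in polyethylene glycol. Trained mice were tested on the rotorod at 0.5 h and 4.0 h. Neurotoxicity was failure to keep balance on the rod for at least 1 min in each trial. The value recorded is the minimum dose affecting half or more of the mice.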
# Mus musculus [7] = test: Anticonvulsant activity in ip dosed Swiss albino mouse assessed as inhibition of PTZ-induced motor impairment after 4 hrs; assay type: functional; settings: read-out: MED
# Outline: (§4)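 Albino mice of either sex (25–30 g), 6 per group, dosed i.p. in polyethylene glycol at 30, 100 or 300 mg/kg. Subcutaneous pentylenetetrazole was given at 0.5 h or 4.0 h, and mice were watched for 30 min. Protection meant no threshold seizure (single clonic spasm episode of at least 5 s). The value is the minimum dose protecting half or more.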
# Mus musculus [8] = test: Anticonvulsant activity in ip dosed Swiss albino mouse assessed as inhibition of maximum electric shock-induced motor impairment after 4 hrs; assay type: functional; settings: read-out: MED
# [9] = Neurotoxicity in ip dosed Swiss albino mouse after 0.5 hrs; assay type: toxicity, organism-based; settings: in vivo; outline: as §3
# Mus musculus [10] = test: Anticonvulsant activity in Swiss albino mouse assessed as inhibition of maximum electric shock-induced motor impairment at 300 mg/kg, ip after 0.5 hrs; assay type: functional, organism-based; set-up: dose 300 mg/kg; outline: as §1
# Mus musculus [11] = species: Mus musculus; test: Protective index, ratio of TD50 for neurotoxicity in Swiss albino mouse to ED50 for inhibition of PTZ-induced motor impairment Swiss albino mouse; assay type: functional
# [12] = Neurotoxicity in po dosed Swiss albino mouse after 2 hrs; assay type: toxicity, organism-based; settings: in vivo
# Outline: (§5)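 Phase IV: same procedure as i.p. phase II (MES protection, or rotorod failure for at least 1 min per trial), but drugs were given orally. Groups of 10 albino mice got a dose range yielding at least three points within 10–90% effect. ED50 or TD50 was read at the indicated time via Litchfield–Wilcoxon.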
# Mus musculus [13] = test: Protective index, ratio of TD50 for neurotoxicity in po dosed Swiss albino mouse to ED50 for inhibition of maximal electroshock-induced seizures po dosed Swiss albino mouse; assay type: functional
# Mus musculus [14] = test: Anticonvulsant activity in po dosed Swiss albino mouse assessed as inhibition of maximum electric shock-induced motor impairment after 2 hrs; assay type: functional; outline: as §5
# Mus musculus [15] = test: Sedative-hypnotic activity in ip dosed Swiss albino mouse after 24 hrs; assay type: organism-based; settings: in vivo
# [16] = Toxicity in ip dosed Swiss albino mouse after 24 hrs; assay type: organism-based; settings: in vivo
# Outline: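 Albino mice of either sex (25–30 g), in groups of 10, received a range of i.p. doses in polyethylene glycol until at least three points fell within 10–90% effect. Mortality was scored 24 h after injection.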
# Mus musculus [17] = species: Mus musculus; test: Ratio of HD50 for hypnotic activity in Swiss albino mouse to ED50 for inhibition of maximal electroshock-induced seizures Swiss albino mouse; assay type: functional
# Outline: (§6)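 Ratio of HD50 to i.p. ED50 (scPTZ or MES). HD50, in mg/kg, came from loss of righting reflex in i.p.-dosed albino mice, with a dose range analysed as for phase II ED50.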
# Mus musculus [18] = species: Mus musculus; test: Ratio of HD50 for hypnotic activity in Swiss albino mouse to ED50 for inhibition of PTZ-induced motor impairment Swiss albino mouse; assay type: functional; outline: as §6
# Mus musculus [19] = test: Neurotoxicity in Swiss albino mouse at 300 mg/kg, ip after 4 hrs; assay type: toxicity, organism-based; set-up: dose 300 mg/kg, route intraperitoneal; settings: in vivo
# Mus musculus [20] = test: Anticonvulsant activity in ip dosed Swiss albino mouse assessed as inhibition of PTZ-induced motor impairment after 0.5 hrs; assay type: functional; settings: read-out: MED; outline: as §4
# [21] = Neurotoxicity in ip dosed Swiss albino mouse; assay type: toxicity, organism-based; settings: in vivo
# Mus musculus [22] = test: Anticonvulsant activity in ip dosed Swiss albino mouse assessed as inhibition of maximum electric shock-induced motor impairment; assay type: functional
# Mus musculus [23] = test: Anticonvulsant activity in ip dosed Swiss albino mouse assessed as inhibition of PTZ-induced motor impairment; assay type: functional
# Mus musculus [24] = species: Mus musculus; test: Protective index, ratio of TD50 for neurotoxicity in Swiss albino mouse to ED50 for inhibition of maximal electroshock-induced seizures Swiss albino mouse; assay type: functional
SMILES,inhibition (Mus musculus [2]),inhibition (Mus musculus [3]),Activity (Mus musculus [4]),minimal effective dose (Mus musculus [5]) [mg/kg],MTD at 4 h [6] [mg/kg],minimal effective dose (Mus musculus [7]) [mg/kg],minimal effective dose (Mus musculus [8]) [mg/kg],MTD at 0.5 h [9] [mg/kg],Activity (Mus musculus [19]),minimal effective dose (Mus musculus [20]) [mg/kg],other results
Cc1ccccc1-n1c(Nc2nc(-c3ccccc3)cs2)n[nH]c1=S,inactive,inactive,Non-toxic,100,300,,,,,,inhibition (Mus musculus [1]): inactive
S=c1[nH]nc(Nc2nc(-c3ccccc3)cs2)n1-c1ccccc1,inactive,,Non-toxic,300,300,300,,,,,inhibition (Mus musculus [1]): inactive
COc1ccccc1-n1c(Nc2nc(-c3ccc(Br)cc3)cs2)n[nH]c1=S,inactive,inactive,,300,300,,300,100,,,
O=[N+]([O-])c1ccc(-c2csc(Nc3n[nH]c(=S)n3-c3ccccc3)n2)cc1,inactive,inactive,,,300,,300,300,,,inhibition (Mus musculus [10]): inactive
Cc1ccccc1-n1c(Nc2nc(-c3ccc(Br)cc3)cs2)n[nH]c1=S,,,Non-toxic,30,,300,30,,Non-toxic,100,Ratio TD50/ED50 (Mus musculus [11]): 8.3; TD50 at 2 h [12]: 884 mg/kg; Ratio TD50/ED50 (Mus musculus [13]): 17.7; ED50 (Mus musculus [14]): 49.9 mg/kg; HD50 (Mus musculus [15]): 632 mg/kg; LD50 at 24 h [16]: 834 mg/kg; Ratio (Mus musculus [17]): 47.16; Ratio (Mus musculus [18]): 7.74; TD50 [21]: 684 mg/kg; ED50 (Mus musculus [22]): 13.4 mg/kg; ED50 (Mus musculus [23]): 81.6 mg/kg; Ratio TD50/ED50 (Mus musculus [24]): 51
COc1ccc(-n2c(Nc3nc(-c4ccc(Br)cc4)cs3)n[nH]c2=S)cc1,inactive,inactive,Non-toxic,300,,,300,,Non-toxic,,
Cc1ccccc1-n1c(Nc2nc(-c3ccc([N+](=O)[O-])cc3)cs2)n[nH]c1=S,,,,100,100,300,100,300,,100,
COc1ccc(-n2c(Nc3nc(-c4ccc([N+](=O)[O-])cc4)cs3)n[nH]c2=S)cc1,inactive,,Non-toxic,100,300,300,300,,,,
Cc1ccc(-n2c(Nc3nc(-c4ccc(Br)cc4)cs3)n[nH]c2=S)cc1,,,Non-toxic,100,100,300,300,,,300,
NC(=O)N1c2ccccc2C=Cc2ccccc21 [CARBAMAZEPINE],,,,,,,,,,,ED50 (Mus musculus [22]): 8.8 mg/kg; ED50 (Mus musculus [23]): > 100 mg/kg
CCCC(CCC)C(=O)[O-].[Na+] [VALPROATE SODIUM],,,,,,,,,,,ED50 (Mus musculus [23]): 149 mg/kg
CCC1(C)CC(=O)NC1=O (centres undefined) [ETHOSUXIMIDE],inactive,,Non-toxic,,,300,,,Non-toxic,100,inhibition (Mus musculus [10]): inactive; inhibition (Mus musculus [1]): inactive
COc1ccccc1-n1c(Nc2nc(-c3ccc([N+](=O)[O-])cc3)cs2)n[nH]c1=S,inactive,inactive,,100,300,,100,100,,,
Cc1ccc(-n2c(Nc3nc(-c4ccc([N+](=O)[O-])cc4)cs3)n[nH]c2=S)cc1,,inactive,,100,100,,300,100,,300,
COc1ccccc1-n1c(Nc2nc(-c3ccc(Cl)cc3)cs2)n[nH]c1=S,,inactive,,100,,,100,300,Non-toxic,100,
O=C1NC(=O)C(c2ccccc2)(c2ccccc2)N1 [PHENYTOIN],inactive,inactive,,30,100,,30,100,,,ED50 (Mus musculus [14]): 9.16 mg/kg; HD50 (Mus musculus [15]): 182 mg/kg; LD50 at 24 h [16]: 224 mg/kg; ED50 (Mus musculus [23]): > 300 mg/kg
COc1ccc(-n2c(Nc3nc(-c4ccccc4)cs3)n[nH]c2=S)cc1,inactive,,Non-toxic,100,,300,100,,Non-toxic,,
Cc1ccc(-n2c(Nc3nc(-c4ccc(Cl)cc4)cs3)n[nH]c2=S)cc1,inactive,inactive,Non-toxic,300,300,,300,,,,
COc1ccc(-n2c(Nc3nc(-c4ccc(Cl)cc4)cs3)n[nH]c2=S)cc1,,inactive,Non-toxic,30,,,100,,Non-toxic,300,Ratio TD50/ED50 (Mus musculus [11]): 2.4; TD50 at 2 h [12]: 735 mg/kg; Ratio TD50/ED50 (Mus musculus [13]): 13.4; ED50 (Mus musculus [14]): 54.8 mg/kg; HD50 (Mus musculus [15]): 867 mg/kg; LD50 at 24 h [16]: 946 mg/kg; Ratio (Mus musculus [17]): 36.27; Ratio (Mus musculus [18]): 4.85; TD50 [21]: 439 mg/kg; ED50 (Mus musculus [22]): 23.9 mg/kg; ED50 (Mus musculus [23]): 179 mg/kg; Ratio TD50/ED50 (Mus musculus [24]): 18.3
Cc1ccccc1-n1c(Nc2nc(-c3ccc(Cl)cc3)cs2)n[nH]c1=S,inactive,,,100,300,300,,300,,,inhibition (Mus musculus [1]): inactive
CCC1(c2ccccc2)C(=O)NC(=O)NC1=O [PHENOBARBITAL],,,,100,300,,30,100,,,ED50 (Mus musculus [22]): 21.8 mg/kg; ED50 (Mus musculus [23]): 13.2 mg/kg
S=c1[nH]nc(Nc2nc(-c3ccc(Cl)cc3)cs2)n1-c1ccccc1,inactive,inactive,Non-toxic,,,,300,,Non-toxic,,inhibition (Mus musculus [10]): inactive
Cc1ccc(-n2c(Nc3nc(-c4ccccc4)cs3)n[nH]c2=S)cc1,,inactive,Non-toxic,,,,300,,Non-toxic,300,inhibition (Mus musculus [10]): inactive
COc1ccccc1-n1c(Nc2nc(-c3ccccc3)cs2)n[nH]c1=S,inactive,inactive,Non-toxic,100,,,300,,Non-toxic,,
S=c1[nH]nc(Nc2nc(-c3ccc(Br)cc3)cs2)n1-c1ccccc1,inactive,inactive,Non-toxic,,300,,300,,,,
